According to PubChem BioAssay AID617 (SRMLSC, 2007):

Tested on: E. coli BW25113 ΔtolC growth inhibition, OD615
Assay: E. coli ΔtolC antibacterial growth inhibition – strain BW25113 ΔtolC::kan, dose response (AID 617);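 note: growth read after 20 h at 37 °C with compound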
In short: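 Test system: E. coli BW25113 ΔtolC::kan bacteria | Amount: 1:1000 diluted subculture inoculum | Medium: LB plus kanamycin | Timing: 20 h exposure at 37 °C | Signal: Absorbance at 615 nm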

Cc1nn(-c2ccccc2)c(Cl)c1C(=O)Nc1nnc(C2CCCC2)s1
IC50: 8.48 µM

Cc1ccc(NC(=O)N2CCC(c3nc4c(nnn4Cc4cccc(Cl)c4)c(=O)[nH]3)CC2)cc1
IC50: 13.5 µM

CCOC(=O)c1sc(NC(=O)c2c(C)nn(Cc3ccccc3)c2C)cc1C
IC50: 9.35 µM

CCOc1cc(/C=C(/C#N)c2ccc(F)cc2)ccc1OCc1ccc(C(=O)O)o1
IC50: 4.4 µM

Cc1cccc(-c2nc(CS(=O)CC(=O)NCCCSC3CCCCC3)c(C)o2)c1 (configuration not stated)
IC50: 10.1 µM

Cc1cccc(C(C)(C)C)c1OCCn1ccnc1
IC50: 11.8 µM

COc1ccc(Cl)cc1N(C)C(=O)CCc1nc(-c2ccc(C)cc2)no1
IC50: 15.2 µM

Nc1nncn1C(=O)CCCN1C(=O)c2ccccc2C1=O
IC50: 12.7 µM

Cc1ccc(-c2noc(CSc3nnnn3C3CCCCC3)n2)cc1
IC50: 12.9 µM

O=C(N1CCN(c2ccccc2F)CC1)C12CC3CC(CC(C3)C1)C2
IC50: 18.6 µM

CCc1cc(/C(Cc2ccc3ccccc3n2)=N\O)c(O)cc1O
IC50: 8.41 µM

COc1ccc2c(-c3ccccc3)cc(N3CCOCC3)nc2c1
IC50: 17.9 µM

COC(=O)c1cc(CSc2nc3ccc(C)cc3[nH]2)oc1C
IC50: 13.8 µM

Cc1cc(N2CCC(C)CC2)nc(-n2nc(C)cc2C)n1
IC50: 5.18 µM

CC1CCCc2sc3nc(NCc4ccco4)n4ncnc4c3c21 (configuration not stated)
IC50: 11.6 µM

Cc1cccc(-c2cc3nc4c(c(N5CCOCC5)n3n2)CCCC4)c1
IC50: 16 µM

CCNc1nc(NC(C)C)nc(N(C#N)CCOc2ccc(Cl)cc2Cl)n1
IC50: 6.64 µM

CCOc1cc(-c2c(C#N)c(=O)[nH]c3c2c(C)nn3-c2ccc(F)cc2)ccc1O
IC50: 2.48 µM

Cc1c(-c2nc(N)nc(Nc3ccccc3)n2)oc2ccccc12
IC50: 12.3 µM

CC(=O)Nc1cccc(NC(=O)c2oc3ccccc3c2C)c1
IC50: 8.33 µM

O=C(CCSc1nc(-c2ccco2)cc(C(F)(F)F)n1)N1CCCc2ccccc21
IC50: 9.2 µM

Cc1ccc2oc(=O)n(Cc3ccccc3OC(C)C)c2c1
IC50: 9 µM

O=C(COc1ccc(Cl)cc1)Nc1nnc(-c2ccc3c(c2)CCCC3)o1
IC50: 0.25 µM

CCCCCCn1c(N2CCN(c3ccccc3)CC2)nc2c1c(=O)n(C)c(=O)n2C
IC50: 10.1 µM

Fc1cccc2sc(Nc3nnc(-c4ccco4)o3)nc12
IC50: 2.84 µM

CCN(c1cccc(C(F)(F)F)c1)S(=O)(=O)c1ccc2c(c1)CCN2C(=O)C1CC1
IC50: 50.9 µM

COc1ccc(CNC(=O)c2cc(-c3ccccc3OC)on2)cc1
IC50: 56 µM

O=S(=O)(Nc1cccc2cccnc12)c1ccc(S(=O)(=O)N2CCCC2)cc1
IC50: 15.3 µM

Cc1cc(C(=O)CSc2nc3ccccc3o2)c(C)n1C1CC1
IC50: 7.02 µM

COc1ccc(-c2n[nH]c(C(F)(F)F)c2-c2cc3ccccc3o2)c(O)c1
IC50: 1.99 µM

Cc1ccc(C)c(N2CCN(C(=O)c3ccccc3Br)CC2)c1
IC50: 11.2 µM

CC1=C(C(=O)OCC(C)C)C(c2cc3c(cc2Br)OCO3)NC(=O)N1C (configuration not stated)
IC50: 18.1 µM

CCCn1nnnc1NC(=O)CSc1ccc(Cl)cc1
IC50: 4.21 µM

O=C(Nc1ccc(Cl)c(Cl)c1)N1CCSC1c1ccco1 (configuration not stated)
IC50: 5.12 µM

O=C(c1cc(-c2ccccc2)on1)N1CCN(Cc2ccc3c(c2)OCO3)CC1
IC50: 20.8 µM

Cc1csc(SCC(=O)Nc2nc(-c3ccccc3)cs2)n1
IC50: 14.1 µM

c1ccc(CC2CCN(Cc3nc(-c4ccccc4)no3)CC2)cc1
IC50: 13.4 µM

Cc1onc(-c2ccccc2)c1C(=O)Nc1nnc(N(C)Cc2ccccc2)s1
IC50: 23.9 µM

CCCCCCOC(=O)C(C#N)c1nc2ccccc2nc1N1CCN(C)CC1 (configuration not stated)
IC50: 12.9 µM

CCOC(=O)Cc1nnc2c(Nc3ccccc3F)nc3nonc3n12
IC50: 6.82 µM

CCCCC(=O)Nc1cccc(-c2nnc(-c3ccccc3)o2)c1
IC50: 16.9 µM

O=C(c1cccc(COc2ccc(Cl)cc2Cl)c1)N1CCN(c2ccccn2)CC1
IC50: 3.82 µM

CC(C)c1ccc(-c2noc(C3CCCN(C(=O)c4ccc(F)cc4F)C3)n2)cc1 (configuration not stated)
IC50: 17.9 µM

CCOC(=O)c1cccc(NC(=O)Nc2cc(OC)ccc2OC)c1
IC50: 20.5 µM

CC(=O)c1c(O)cc(C)n(Nc2nc(C)cc(C)n2)c1=O
IC50: 13.1 µM

CN1CCN(c2c(F)cc3c(=O)c(C(=O)O)cn4c3c2SCC4)CC1
IC50: 0.91 µM

CN1CCCN(C(=O)Cc2c(Cl)cccc2Cl)c2nc3ccccc3nc21
IC50: 13.1 µM

Cc1c(NC(=O)Nc2ccc(Cl)c(Cl)c2)c(=O)n(-c2ccccc2)n1C
IC50: 39.6 µM

O=C1Nc2ccccc2C12OCC(COc1ccc(Cl)cc1)O2 (configuration not stated)
IC50: 17.4 µM

CCOC(=O)c1csc(Nc2nc3ccc(F)cc3s2)n1
IC50: 5.89 µM

Cc1onc(-c2ccccc2Cl)c1C(=O)Nc1sc2c(c1C#N)CCC2
IC50: 7.5 µM

O=C(NCc1ccc2c(c1)OCO2)c1ccc(COc2cccc(Cl)c2)o1
IC50: 7.25 µM

CCCCc1c(C)nn(-c2nnc3c4ccccc4n(CC)c3n2)c1C
IC50: 1.77 µM

CCc1ccccc1N(C)C(=O)CCc1nc(-c2ccc(C)cc2)no1
IC50: 13.8 µM

OCCN1CCN(c2nc(-c3ccccc3)c3cc(Cl)ccc3n2)CC1
IC50: 60.6 µM

CCOC(=O)c1c(NC(=O)C(F)(OC)C(F)(F)F)sc(C(=O)N2CCCCC2)c1C (configuration not stated)
IC50: 24.6 µM

CCn1cc(C(=O)O)c(=O)c2cc(F)c(N3CCN(C(=O)Nc4ccccc4)CC3)cc21
IC50: < 0.2 µM

Cn1c(C(=O)N2CCc3ccccc3C2)cc2oc3ccccc3c21
IC50: 7.81 µM

Cc1cc(C)nc(-n2nc(C)cc2Nc2ccccc2)n1
IC50: 2.65 µM

c1ccc(Cn2nnnc2C(c2cccs2)N2CCCCCC2)cc1 (configuration not stated)
IC50: 9.47 µM

O=C(Nc1nnc(-c2ccc3c(c2)CCCC3)o1)C1COc2ccccc2O1 (configuration not stated)
IC50: 0.45 µM

Cn1c(-c2ccccc2)cc2c3no[n+]([O-])c3ccc21
IC50: 5.09 µM

CC1CCCN(S(=O)(=O)c2ccc(NC(=O)Cn3nnc(-c4ccccc4F)n3)cc2)C1 (configuration not stated)
IC50: 26.6 µM

CCCc1nc(SCC(=O)N2CCC(Cc3ccccc3)CC2)c2c(=O)n(C)c(=O)n(C)c2n1
IC50: 11.2 µM

CCCOC(=O)c1ccc(-c2c(C)noc2-c2ccc(OC)cc2O)o1
IC50: 4.71 µM

CCOC(=O)c1ccc(Oc2nc(NC(C)(C)C)nc(N(C)C)n2)cc1
IC50: 14.9 µM

CSc1nc2ccc(NS(=O)(=O)c3ccc(Cl)s3)cc2s1
IC50: 0.72 µM

O=C(Nc1nnc(-c2ccccc2Cl)o1)c1cccnc1
IC50: 16.7 µM

Cc1cccc(N(C)C(=O)c2cc3cc4ccc(C)cc4nc3o2)c1
IC50: 23.9 µM

CCOC(=O)CCSc1nc2c(c(C(F)(F)F)c1C#N)CCC2
IC50: 13.9 µM

Cc1ccc2c(c1)c1c(n2CC(O)Cn2c(C)nc3ccccc32)/C(=N\O)CCC1 (configuration not stated)
IC50: 26.1 µM

CCOC(=O)c1ccc(N2C(=O)c3n[nH]c(C)c3C2c2ccc(OC)cc2OC)cc1 (configuration not stated)
IC50: 16.8 µM

COc1nc(N(c2ccccc2)c2ccccc2)nc(-n2ccnc2)n1
IC50: 5.65 µM

CCCCSC1=C(C#N)C(c2ccccc2C)C(C(=O)OCC)C(=O)N1 (configuration not stated)
IC50: 11.5 µM

COc1ccccc1N1CCN(C(c2ccccc2Cl)c2nnnn2C(C)(C)C)CC1 (configuration not stated)
IC50: 27.6 µM

Cc1ccc2c(CC(=O)OCc3nc(N)nc(Nc4ccccc4C)n3)coc2c1
IC50: 10 µM

O=C(CSc1nnc(Cc2cccs2)n1Cc1ccco1)Nc1ccc(Br)cc1
IC50: 5.74 µM

CCC(c1nnnn1C1CCCCC1)N(Cc1ccco1)Cc1cc2ccc(OC)cc2[nH]c1=O (configuration not stated)
IC50: 13.3 µM

O=C(Nc1ccc(CN2CCOCC2)cc1)c1ccc(-c2ccc(Br)cc2)o1
IC50: 30.4 µM

CC1=CC(C)(C)N(C(=O)c2ccc(F)cc2)c2cc3c(cc21)OCO3
IC50: 12.7 µM

CCc1cc(C(=O)Cc2ccc(F)cc2)c(O)cc1O
IC50: 7.76 µM

CSc1ccc(-c2cc(=O)c3ccccc3o2)cc1
IC50: 42.1 µM

C=CCn1c(SCC(O)Cn2c3ccccc3c3ccccc32)nnc1-c1ccco1 (configuration not stated)
IC50: 21.6 µM

O=C(c1cc2ccccc2o1)N1CCN(c2ccccc2Cl)CC1
IC50: 9.9 µM

Cc1cc(Nc2ccccc2)n(-c2nc3ccccc3[nH]2)n1
IC50: 4.9 µM

O=C(CN(C1CC1)S(=O)(=O)c1ccc(S(=O)(=O)NC2CCCCC2)cc1)Nc1ccccc1
IC50: 10.5 µM

O=C(Nc1scc(-c2cccs2)c1C(=O)O)c1cccs1
IC50: 10.5 µM

O=C1c2ccccc2C(O)(Cc2ccccc2)N1C1CCCCC1 (configuration not stated)
IC50: 11.5 µM

O=S(=O)(Nc1nc2ccccc2s1)c1ccc(Br)s1
IC50: 3.88 µM

CCOC(=O)c1cnc(-n2cc(C)cn2)nc1Nc1ccccc1OCC
IC50: 16 µM

O=C(CSc1ncnc2c1oc1ccccc12)N1CCCc2ccccc21
IC50: 15.1 µM

CCOc1cc(C)c(Cl)cc1S(=O)(=O)n1nnc2ccccc21
IC50: 11.6 µM

COc1ccccc1C1SCCN1S(=O)(=O)c1cccc(C(F)(F)F)c1 (configuration not stated)
IC50: 16.4 µM

CCn1c(C(=O)N2CCC(Cc3ccccc3)CC2)cc2sccc21
IC50: 10.2 µM

O=C(c1ccc(COc2ccc(Cl)cc2)o1)N1CCN(Cc2ccc3c(c2)OCO3)CC1
IC50: 5.35 µM

CCCCCCn1c2c(c(=N)c3c1CCC3)CCC2
IC50: 10.2 µM

Cc1ccc(S(=O)(=O)Nc2cccc3ncccc23)s1
IC50: 1.65 µM

O=C(Nc1nnc(-c2ccccc2)o1)c1ccc(Cl)cc1
IC50: 0.17 µM

Cc1c(C(=O)N2CCCCC2)oc2ccc(S(=O)(=O)N3CC(C)CC(C)C3)cc12 (configuration not stated)
IC50: 9.13 µM

c1ccc(-c2oc3ncnc(NCCCn4ccnc4)c3c2-c2ccccc2)cc1
IC50: 6.05 µM

COc1ccc2c(c1)CCc1c(C(=O)N3CCc4ccccc4C3)noc1-2
IC50: 5.76 µM

CC1CCCCN1S(=O)(=O)c1ccc(C(=O)Nc2nnc(-c3cccs3)o2)cc1 (configuration not stated)
IC50: 0.24 µM

Cc1nc(N2CCN(Cc3ccccc3)CC2)nc2c1C(=O)CC(c1ccco1)C2 (configuration not stated)
IC50: 10.6 µM

Cc1ccc(C)c(S(=O)(=O)C(C#N)c2nc3ccccc3nc2N2CCOCC2)c1 (configuration not stated)
IC50: 11.6 µM

CCn1cc(C(=O)OC(C)C(=O)Nc2c(C)n(C)n(-c3ccccc3)c2=O)c(=O)c2ccc(C)nc21 (configuration not stated)
IC50: 12.7 µM

CCCCCCC(=O)N1CCC(c2nc3c(nnn3Cc3ccccc3Cl)c(=O)[nH]2)CC1
IC50: 6.36 µM

N#Cc1ccc(NC(=O)Nc2ccc(Cl)cc2)cc1
IC50: 0.52 µM

CCn1c(=O)c(C(=O)Nn2c(C)nc3ccccc3c2=O)c(O)c2ccccc21
IC50: 3.26 µM

COc1ccccc1C1CC(c2ccc(Cl)cc2)Nc2ncnn21 (configuration not stated)
IC50: 15.1 µM

CN(c1ccccc1)S(=O)(=O)c1ccc(C(=O)Nc2nnc(-c3ccc(F)cc3)o2)cc1
IC50: 0.21 µM

Cc1cc(/C=C(/C#N)c2cccc(F)c2)c(C)n1-c1cccnc1
IC50: 10.9 µM

C/C(O)=c1/ccc2cccc3nc(C)nc1c23
IC50: 26 µM
